Screening results: PubChem, several laboratories
APOBEC3G inh = APOBEC3G (human) deaminase inhibition | Q9HC16 | recombinant A3G, ssDNA deamination FAM/TAMRA fluorescence | inhibition, % at 20 µM | 0.28% of 330,000 active | AID 493012;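 active = inhibition of at least 40% at 20 µM, with no more than 30% in the related APOBEC3A deaminase screen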
APOBEC3A inh = human APOBEC3A DNA deaminase inhibition | recombinant A3A, FAM/TAMRA ssDNA deamination fluorescence | inhibition, % at 20 µM | 0.41% of 330,000 active | AID 493011;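 active = at least 40% inhibition at 20 µM here, with at most 30% in a related deaminase screen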
NS3 helicase inh = inhibitors of Hepatitis C virus NS3 helicase; NS3 helicase DNA unwinding, Cy5 molecular beacon fluorescence; inhibition, % at 10.9 µM; 0.56% of 290,000 active; AID 1800;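 active = inhibition above the mean of all tested compounds plus 3 SD, set per campaign, cut at about 35% in these data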
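Control set: DMSO versus 110 µM thioflavine S; Material: NS3 helicase fragment of HCV; Measured by: Cy5 fluorescence at 0 and 60 min, beacon hairpin quenching; Read-out basis: percent inhibition from t60/t0 fluorescence ratio; Times: reaction time 60 min, 25 °C; Repeats: single replicate; Compound dosing: single dose, 10.9 µM nominal final, DMSO 0.8% final.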
PRMT1 inh = inhibitors of human PRMT1 | AID 652257 | 1.3% of 370,000 active | inhibition, % at 2.79 µM | recombinant PRMT1, activity-based probe fluorescence polarization | Q99873;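 active = inhibition above about 21% made by adding two undisclosed values, limit read from the data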
HCV core dimer = HCV core protein dimerization inhibition | TR-FRET GST/Flag-core106 dimerization, 1536-well | inhibition, % at 5 µM | 0.33% of 300,000 active;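 active = inhibition above the mean of all tested compounds plus 3 SD, set per screening campaign, cut at about 45% in these data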
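Assay system: GST-tagged and Flag-tagged HCV core protein residues 1-106 / Times: compound-protein-antibody incubation 4 h at 22.5 °C / Signal: time-resolved FRET, ex 340 nm, em 617 and 671 nm / Evaluation: % inhibition based on acceptor/donor emission ratio / Benchmarks: wells lacking GST-core106 and wells with excess unlabelled core106 / Repeats: singlicate, one well per compound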
ABHD5 PLIN5 PPI = blocks binding of human ABHD5 to perilipin-5 | Q00G26+Q8WTS1 | Split G. princeps luciferase complementation, luminescence, 4 h | inhibition, % at 4 µM | 0.78% of 360,000 active | AID 602281;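 active = inhibition above the mean inhibition across every tested compound plus 3 SD, cut at about 22% in these data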
Target sequence (Q00G26 whole entry, looked up): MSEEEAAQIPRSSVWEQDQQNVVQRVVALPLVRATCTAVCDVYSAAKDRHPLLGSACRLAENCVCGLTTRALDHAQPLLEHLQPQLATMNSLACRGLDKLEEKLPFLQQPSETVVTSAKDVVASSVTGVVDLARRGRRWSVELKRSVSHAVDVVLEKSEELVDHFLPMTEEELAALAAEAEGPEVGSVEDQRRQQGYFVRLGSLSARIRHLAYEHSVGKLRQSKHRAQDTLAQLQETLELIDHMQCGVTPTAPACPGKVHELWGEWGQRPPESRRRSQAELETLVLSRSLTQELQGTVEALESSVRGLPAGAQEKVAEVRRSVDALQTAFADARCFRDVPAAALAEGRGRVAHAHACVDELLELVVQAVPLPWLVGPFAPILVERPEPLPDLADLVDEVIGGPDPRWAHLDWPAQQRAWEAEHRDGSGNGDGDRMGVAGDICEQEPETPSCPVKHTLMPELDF
Target sequence (Q8WTS1 whole entry, looked up): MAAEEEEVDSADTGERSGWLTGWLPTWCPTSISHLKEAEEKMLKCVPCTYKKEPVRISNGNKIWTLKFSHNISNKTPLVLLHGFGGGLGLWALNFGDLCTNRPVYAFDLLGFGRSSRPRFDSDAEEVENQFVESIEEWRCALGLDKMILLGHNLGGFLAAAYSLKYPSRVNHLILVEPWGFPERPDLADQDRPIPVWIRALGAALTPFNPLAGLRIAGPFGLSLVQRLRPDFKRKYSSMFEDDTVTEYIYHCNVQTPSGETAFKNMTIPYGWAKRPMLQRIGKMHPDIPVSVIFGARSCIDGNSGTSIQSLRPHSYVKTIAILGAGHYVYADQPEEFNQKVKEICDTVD
NS3 hel confirm = confirmation of Hepatitis C virus NS3 helicase inhibitors. NS3 helicase DNA unwinding, Cy5 molecular beacon fluorescence. 31% of 1,600 active. inhibition, % at 10.9 µM. shares compounds with NS3 helicase inh;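 active = inhibition above the mean of all tested compounds plus 3 SD, cutoff set per campaign, cut at about 36% in these data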
DNA FID counter = displaces DNA intercalator in HCV helicase counter-screen; shares compounds with NS3 helicase inh; DNA fluorescent intercalator displacement, fluorescence; inhibition, % at 7.9 µM; 4% of 1,600 active; in the data active = inhibition above about 37%;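 note: higher means more displacement of ethidium bromide from the DNA hairpin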
Of the large screens only hits and unclear results are named; the others gave an inactive call (follow-up assays come after a bar, where shown). Shown are actives, neighbours in structure and some others; about 2.9% of the full set was active somewhere.

O=C1NN(c2ccc(Br)cc2)C(=O)/C1=C\c1ccc(O)cc1O	NS3 helicase inh 39 | NS3 hel confirm 58 | DNA FID counter inactive
O=C1CSC2(N1)C1CC3CC(C1)CC2C3 (stereo not drawn)	none
CCOc1ccc(-c2nc(=S)[nH][nH]2)cc1	none
O=C(N[C@H](C(=O)N1CCC[C@H]1C(=O)NCCc1ccccc1Cl)c1ccccc1)c1ccco1	none (no result: APOBEC3G inh, APOBEC3A inh, NS3 helicase inh, HCV core dimer, ABHD5 PLIN5 PPI)
CCCOc1cccc(C2/C(=C(\O)c3ccc4c(c3)OCCO4)C(=O)C(=O)N2CCCn2ccnc2)c1 (stereo not drawn)	NS3 helicase inh 41 | NS3 hel confirm inactive | DNA FID counter inactive
Cc1sc2c(c1C)C(O)=C(C(=O)Nc1ccccc1)S(=O)(=O)N2C	NS3 helicase inh 44 | NS3 hel confirm 60 | DNA FID counter inactive
Cc1cc(C)nc(N/N=C/C2=C(N3CCOCC3)C(=C\c3ccc(Cl)cc3)/CC2)n1	NS3 helicase inh 36 | NS3 hel confirm inactive | DNA FID counter inactive
CCOc1ccc(C(C)NC(=S)NC2CCCCC2)cc1OCC (stereo not drawn)	none
Cc1cc(/C=C2\Cc3ccccc3C2=O)c(C)n1-c1ccccc1	NS3 helicase inh 39 | NS3 hel confirm inactive | DNA FID counter inactive
Cn1c(CC(=O)Nc2ccccc2F)nnc1SCC(=O)NC1CCCC1	none
COc1ccc(COC(=O)CCc2c[nH]c3ccccc23)cc1F	none
Cc1c(O)ccc(C(=O)CN2CCN(Cc3ccc4c(c3)OCO4)CC2)c1O	NS3 helicase inh 84 (no result: APOBEC3G inh, APOBEC3A inh) | NS3 hel confirm inactive | DNA FID counter inactive
COc1ccc(CCNC(=O)CSc2ccccc2)cc1OC	none
CCCCn1c(N)c(N(CCC(C)C)C(=O)CCCc2nc3ccccc3s2)c(=O)[nH]c1=O	NS3 helicase inh 38 | NS3 hel confirm inactive | DNA FID counter inactive
S=c1nc(-c2cccc(Cl)c2)[nH][nH]1	none (no result: APOBEC3G inh, APOBEC3A inh)
CC1CCCCC1NC(=O)COC(=O)c1ccc2c(c1)NC(=O)CS2 (stereo not drawn)	none (no result: NS3 helicase inh, HCV core dimer)
Cc1c(C(=O)O)[nH]c2c1C(=O)CC(c1ccc(C(C)(C)C)cc1)C2 (stereo not drawn)	NS3 helicase inh 49 | NS3 hel confirm inactive | DNA FID counter inactive
CCOC(=O)c1ccc(N=C2SC(C(=O)NC)CC(=O)N2Cc2ccc(F)cc2)cc1 (stereo not drawn)	none
O=C(O)c1cccnc1SCc1cccc(Br)c1	NS3 helicase inh 38 | NS3 hel confirm inactive | DNA FID counter inactive
CC(C)c1ccc(OCC(=O)NC(Cc2c[nH]c3ccccc23)C(=O)O)cc1 (stereo not drawn)	NS3 helicase inh 48 | NS3 hel confirm 62 | DNA FID counter inactive
S=c1[nH]nc(C2CCCCC2)n1/N=C/C(Cl)=C\c1ccccc1	none
Cc1cn(CC2COC(C)(C)O2)c(=O)[nH]c1=O (stereo not drawn)	NS3 helicase inh 38 | NS3 hel confirm inactive | DNA FID counter inactive
CCOC(=O)N(C)C[C@H]1OCc2cnnn2CCCC(=O)N([C@H](C)CO)C[C@@H]1C	none (no result: APOBEC3G inh, APOBEC3A inh, NS3 helicase inh, HCV core dimer, ABHD5 PLIN5 PPI)
CCCCCCCCN1C(=O)[C@@H](CC(=O)N2CCN(C(=O)c3ccco3)CC2)C[C@@]2(C(=O)OC)C1=C[C@H](C(C)C)O[C@@H]2C1CC1	none (no result: APOBEC3G inh, APOBEC3A inh, NS3 helicase inh, HCV core dimer, ABHD5 PLIN5 PPI)
COc1cc(-c2n[nH]c(=S)n2/N=C/c2cccn2C)cc(OC)c1OC	none
Cc1ccc(S(=O)(=O)N/N=C\c2cc3c(cc2Br)OCO3)cc1	none
CC1CCN(C(=O)COC(=O)c2ccccc2NCCO)CC1	none (no result: APOBEC3G inh, APOBEC3A inh, NS3 helicase inh, HCV core dimer)
COc1ccccc1C(=O)NC(=O)COC(=O)Cn1cnc2c1c(=O)n(C)c(=O)n2C	none (no result: NS3 helicase inh)
O=C(OCc1ccccc1)N1CCC2CC1c1cc(NCCc3ccccc3)ccc12 (stereo not drawn)	none (no result: APOBEC3G inh, APOBEC3A inh, NS3 helicase inh, HCV core dimer)
Cc1cccc(/C=N/n2c(-c3ccco3)n[nH]c2=S)c1	none
COc1cccc(-c2coc3c(C)c4oc(=O)c(CCC(=O)O)c(C)c4cc23)c1	none
O=C(O)c1c(C(=O)N2N=C3/C(=C/c4ccccc4)CCCC3C2c2ccccc2)cccc1[N+](=O)[O-] (stereo not drawn)	NS3 helicase inh 49 | NS3 hel confirm 69 | DNA FID counter inactive
CCOC(=O)c1ccc(N2C(=O)c3n[nH]c(C)c3C2c2ccco2)cc1 (stereo not drawn)	none
CCCCn1c(N)c(N(CCC(C)C)C(=O)c2cc(-c3ccco3)nc3ccccc23)c(=O)[nH]c1=O	NS3 helicase inh 41, PRMT1 inh 22, HCV core dimer 49 | NS3 hel confirm inactive | DNA FID counter inactive
CC(C)NC(=O)C1(C)Cc2c(-c3ccc(N(C)C)cc3)ccnc2O1 (stereo not drawn)	none (no result: APOBEC3G inh, APOBEC3A inh, NS3 helicase inh, HCV core dimer)
Cc1ccc(F)c(NC(=S)Nc2cccc3ccccc23)c1	NS3 helicase inh 52 | NS3 hel confirm inactive | DNA FID counter inactive
C#CC1(N2CCCCC2)CCCCC1	none (no result: APOBEC3G inh, APOBEC3A inh, NS3 helicase inh, HCV core dimer)
CN(C)c1ccc2nc3ccc(=[N+](C)C)cc-3sc2c1	none
Cc1nnc(Cn2cnc3c2c(=O)n(C)c(=O)n3C)o1	NS3 helicase inh 39 | NS3 hel confirm inactive | DNA FID counter inactive
O=C(O)C1Nc2c(O)cc(Cl)c([N+](=O)[O-])c2C2C=CCC12 (stereo not drawn)	NS3 helicase inh 70, PRMT1 inh 36 | NS3 hel confirm 79 | DNA FID counter inactive
O=C(O)c1cc(-c2ccco2)nn1-c1ccc(Cl)cc1	NS3 helicase inh 44 (no result: APOBEC3G inh, APOBEC3A inh, HCV core dimer) | NS3 hel confirm 83 | DNA FID counter inactive
CC(=O)OCCc1[nH]c2ccccc2c1C	NS3 helicase inh 52 | NS3 hel confirm inactive | DNA FID counter inactive
CCCNC(=S)N1CCN(Cc2ccc3c(c2)OCO3)CC1	NS3 helicase inh 55 | NS3 hel confirm inactive | DNA FID counter inactive
Cc1ccccc1CN1C(=O)CS/C1=N/N=C/c1ccco1	NS3 helicase inh 45 | NS3 hel confirm inactive | DNA FID counter inactive
CN1CCN(C(=S)NC(=O)c2ccc(Br)cc2)CC1	none
Cc1ccc(-n2cccc2/C=C2/C(=N)N3C(=NC2=O)SN=C3S(C)(=O)=O)cc1Cl	NS3 helicase inh 49 (no result: APOBEC3G inh, APOBEC3A inh) | NS3 hel confirm 64 | DNA FID counter inactive
